Reference: ChEMBL document CHEMBL2177085 (J Med Chem, 2012)

What was measured:
HT-29 [1] = assay: Cytotoxic activity against human HT-29 cells assessed as cell viability at 7.9 uM incubated for 3 days by MTT assay; format: functional; settings: HT-29, 72 h, read-out: Activity
Procedure, shortened: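 HT-29 cells in exponential growth were seeded at 10 000 viable cells per well in RPMI and left overnight. They were then exposed to compound for 3 days at 37 °C under 5% CO₂. MTT was added for 4 h, followed by overnight solubilisation in 10% SDS/0.01 M HCl and absorbance at 562 nm. Viability is expressed as % of untreated cells (100%), in triplicate.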

MKN-45 [2] = assay: Induction of apoptosis in human MKN45 assessed as accumulation at subG1 phase at 10 uM incubated for 7 days by flow cytometry (reference value: 10.9 +/- 3.2%); format: functional
HT-29 [3] = assay: Cytotoxic activity against human HT-29 cells assessed as cell viability at 52 uM incubated for 3 days by MTT assay; format: functional; settings: HT-29, 72 h, read-out: Activity
Procedure, shortened: (§1)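 MTT viability: exponentially growing cells, 10 000 viable cells/well in RPMI plated overnight, then exposed to test compounds for 3 days (HT-29, Molm-14) or 5 days (Mkn-45) at 37 °C, 5% CO2. MTT added for 4 h, then SDS/HCl solubilization overnight and absorbance read at 562 nm. Viability is expressed relative to untreated cells (100%). Triplicate.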

MKN-45 [4] = assay: Cytotoxic activity against human MKN45 cells assessed as cell viability at 20 uM incubated for 5 days by MTT assay; format: functional; settings: MKN-45, 120 h, read-out: Activity; procedure, shortened: as §1
MKN-45 [5] = assay: Cytotoxic activity against human MKN45 cells assessed as cell viability at 1 uM incubated for 5 days by MTT assay; format: functional; settings: MKN-45, 120 h, read-out: Activity; procedure, shortened: as §1
MKN-45 [6] = assay: Cytotoxic activity against human MKN45 cells assessed as cell viability at 10 uM incubated for 5 days by MTT assay; format: functional; settings: MKN-45, 120 h, read-out: Activity; procedure, shortened: as §1
[7] = Inhibition of angiogenesis in chick embryo model assessed as reduction in vessel growth at 26 nM incubated for 24 hrs; format: functional, Gallus gallus
Procedure, shortened: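 White leghorn eggs incubated at 37.5 °C, 62% humidity. At 70 h, albumen removed and shell windowed. From 75 h, 15 agarose pellets (from a 26 mM DMSO stock in 2% agarose; final concentration 26 nM) placed on the area vasculosa.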

HUVEC [8] = assay: Induction of apoptosis in human HUVEC assessed as accumulation at subG1 phase at 0.79 uM incubated for 4 days by flow cytometry (reference value: 15.4 +/- 1.5%); format: functional
MKN-45 [9] = assay: Induction of apoptosis in human MKN45 assessed as accumulation at subG1 phase at 5 uM incubated for 7 days by flow cytometry (reference value: 10.9 +/- 3.2%); format: functional
MKN-45 [10] = assay: Cytotoxic activity against human MKN45 cells assessed as cell viability at 5 uM incubated for 5 days by MTT assay; format: functional; settings: MKN-45, 120 h, read-out: Activity; procedure, shortened: as §1
MKN-45 [11] = assay: Induction of apoptosis in human MKN45 assessed as accumulation at subG1 phase at 15 uM incubated for 7 days by flow cytometry (reference value: 10.9 +/- 3.2%); format: functional
[12] = biological target: Vascular endothelial growth factor receptor 2 (Homo sapiens, UniProt P35968); assay: Inhibition of VEGFR2
Sequence of Vascular endothelial growth factor receptor 2 (P35968 whole entry): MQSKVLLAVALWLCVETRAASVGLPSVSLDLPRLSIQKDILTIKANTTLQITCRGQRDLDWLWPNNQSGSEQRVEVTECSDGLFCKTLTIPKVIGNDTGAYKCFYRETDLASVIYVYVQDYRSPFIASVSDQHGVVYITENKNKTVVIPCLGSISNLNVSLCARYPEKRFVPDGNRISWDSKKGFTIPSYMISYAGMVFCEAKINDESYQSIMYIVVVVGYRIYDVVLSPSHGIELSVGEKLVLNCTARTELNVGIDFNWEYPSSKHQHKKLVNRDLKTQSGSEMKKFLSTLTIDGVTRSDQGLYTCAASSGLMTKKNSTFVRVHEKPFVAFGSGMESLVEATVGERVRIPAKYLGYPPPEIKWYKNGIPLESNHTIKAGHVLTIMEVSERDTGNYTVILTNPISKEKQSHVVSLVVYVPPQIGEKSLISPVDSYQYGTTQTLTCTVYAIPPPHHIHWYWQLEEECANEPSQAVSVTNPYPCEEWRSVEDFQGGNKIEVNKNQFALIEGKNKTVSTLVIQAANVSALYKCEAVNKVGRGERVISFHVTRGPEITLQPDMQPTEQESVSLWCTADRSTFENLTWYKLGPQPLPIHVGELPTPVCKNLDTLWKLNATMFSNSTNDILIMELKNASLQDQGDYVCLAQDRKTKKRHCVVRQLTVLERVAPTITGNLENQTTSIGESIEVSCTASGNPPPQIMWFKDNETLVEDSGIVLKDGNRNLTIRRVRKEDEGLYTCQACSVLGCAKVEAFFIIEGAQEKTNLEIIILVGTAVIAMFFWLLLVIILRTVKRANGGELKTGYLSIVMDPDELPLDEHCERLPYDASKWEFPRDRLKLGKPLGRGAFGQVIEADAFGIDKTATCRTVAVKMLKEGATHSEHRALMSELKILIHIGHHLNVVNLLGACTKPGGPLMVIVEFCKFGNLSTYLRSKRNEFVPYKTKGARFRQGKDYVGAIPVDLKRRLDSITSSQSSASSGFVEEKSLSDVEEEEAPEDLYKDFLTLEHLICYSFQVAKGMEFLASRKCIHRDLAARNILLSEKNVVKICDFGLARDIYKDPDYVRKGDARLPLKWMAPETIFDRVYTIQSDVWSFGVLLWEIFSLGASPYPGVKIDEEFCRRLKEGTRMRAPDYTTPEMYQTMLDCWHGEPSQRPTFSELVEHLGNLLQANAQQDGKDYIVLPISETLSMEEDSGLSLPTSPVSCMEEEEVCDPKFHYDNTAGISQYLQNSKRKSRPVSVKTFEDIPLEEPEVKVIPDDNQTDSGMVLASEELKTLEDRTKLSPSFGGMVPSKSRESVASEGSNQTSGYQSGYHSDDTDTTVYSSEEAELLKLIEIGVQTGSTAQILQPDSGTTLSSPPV
Procedure, shortened: (§2)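 IC50 determined by a commercial kinase profiling service (Millipore IC50 Profiler); duplicate testing.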

HT-29 [13] = assay: Cytotoxic activity against human HT-29 cells assessed as cell viability at 2.6 uM incubated for 3 days by MTT assay; format: functional; settings: HT-29, 72 h, read-out: Activity; procedure, shortened: as §1
HUVEC [14] = assay: Induction of apoptosis in human HUVEC assessed as accumulation at subG1 phase at 2.6 uM incubated for 4 days by flow cytometry (reference value: 15.4 +/- 1.5%); format: functional
MKN-45 [15] = assay: Induction of apoptosis in human MKN45 assessed as accumulation at subG1 phase at 1 uM incubated for 7 days by flow cytometry (reference value: 10.9 +/- 3.2%); format: functional
MKN-45 [16] = assay: Induction of apoptosis in human MKN45 assessed as accumulation at subG1 phase at 20 uM incubated for 7 days by flow cytometry (reference value: 10.9 +/- 3.2%); format: functional
[17] = biological target: T1, Receptor-type tyrosine-protein kinase FLT3 (Homo sapiens, UniProt P36888); assay: Inhibition of FLT3
T1 sequence (P36888 whole entry): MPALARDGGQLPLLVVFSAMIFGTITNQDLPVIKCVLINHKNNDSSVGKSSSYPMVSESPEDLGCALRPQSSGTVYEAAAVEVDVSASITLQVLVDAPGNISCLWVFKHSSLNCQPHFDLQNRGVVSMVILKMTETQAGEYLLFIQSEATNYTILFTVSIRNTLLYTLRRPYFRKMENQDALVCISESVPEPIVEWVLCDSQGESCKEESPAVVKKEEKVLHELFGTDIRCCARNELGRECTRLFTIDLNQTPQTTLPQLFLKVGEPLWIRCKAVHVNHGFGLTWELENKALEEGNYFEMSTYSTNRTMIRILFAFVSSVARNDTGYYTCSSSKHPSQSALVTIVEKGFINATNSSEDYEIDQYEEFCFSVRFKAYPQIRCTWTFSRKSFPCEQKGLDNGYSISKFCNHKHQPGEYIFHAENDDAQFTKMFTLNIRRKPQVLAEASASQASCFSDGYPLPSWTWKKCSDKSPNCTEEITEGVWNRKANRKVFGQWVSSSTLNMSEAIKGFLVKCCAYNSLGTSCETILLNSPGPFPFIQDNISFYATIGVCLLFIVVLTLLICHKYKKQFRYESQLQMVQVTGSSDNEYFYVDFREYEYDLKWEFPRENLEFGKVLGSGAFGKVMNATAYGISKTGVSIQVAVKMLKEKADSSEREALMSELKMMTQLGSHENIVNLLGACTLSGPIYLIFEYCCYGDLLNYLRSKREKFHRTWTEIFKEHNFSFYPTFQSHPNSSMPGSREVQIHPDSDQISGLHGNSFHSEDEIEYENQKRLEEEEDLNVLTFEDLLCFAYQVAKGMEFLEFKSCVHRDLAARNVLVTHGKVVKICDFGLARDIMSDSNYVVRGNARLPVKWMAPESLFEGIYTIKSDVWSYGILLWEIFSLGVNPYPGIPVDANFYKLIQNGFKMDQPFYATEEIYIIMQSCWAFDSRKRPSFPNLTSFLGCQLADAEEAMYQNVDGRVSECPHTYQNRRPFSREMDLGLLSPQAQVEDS
Procedure, shortened: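 Run as an outsourced kinase profiling service (Millipore IC50 Profiler), with the protocol referred to the provider. Gives IC50 values and residual activity at 10 μM test compound. Compounds tested in duplicate.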

MKN-45 [18] = assay: Cytotoxic activity against human MKN45 cells assessed as cell viability at 0.5 uM incubated for 5 days by MTT assay; format: functional; settings: MKN-45, 120 h, read-out: Activity; procedure, shortened: as §1
HT-29 [19] = assay: Cytotoxic activity against human HT-29 cells assessed as cell viability at 26 uM incubated for 3 days by MTT assay; format: functional; settings: HT-29, 72 h, read-out: Activity; procedure, shortened: as §1
MKN-45 [20] = assay: Cytotoxic activity against human MKN45 cells assessed as cell viability at 50 uM incubated for 5 days by MTT assay; format: functional; settings: MKN-45, 120 h, read-out: Activity; procedure, shortened: as §1
[21] = biological target: Glycogen synthase kinase-3 beta (Homo sapiens, UniProt P49841); assay: Inhibition of GSK3beta; procedure, shortened: as §2
Sequence of Glycogen synthase kinase-3 beta (P49841 whole entry): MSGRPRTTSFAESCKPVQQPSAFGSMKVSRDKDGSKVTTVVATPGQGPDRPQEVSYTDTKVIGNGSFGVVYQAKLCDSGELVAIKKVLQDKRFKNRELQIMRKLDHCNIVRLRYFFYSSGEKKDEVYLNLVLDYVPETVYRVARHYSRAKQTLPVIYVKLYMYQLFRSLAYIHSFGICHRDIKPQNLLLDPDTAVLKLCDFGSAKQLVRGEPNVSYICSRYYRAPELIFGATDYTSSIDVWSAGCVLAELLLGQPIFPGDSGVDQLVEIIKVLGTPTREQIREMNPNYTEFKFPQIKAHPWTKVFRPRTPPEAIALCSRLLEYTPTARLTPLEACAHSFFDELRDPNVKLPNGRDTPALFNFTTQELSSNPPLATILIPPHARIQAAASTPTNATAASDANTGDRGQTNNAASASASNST

HT-29 [22] = assay: Induction of apoptosis in human HT-29 assessed as accumulation at subG1 phase at 1.18 uM incubated for 7 days by flow cytometry (reference value: 3.4 +/- 0.9%); format: functional
Procedure, shortened: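 HT-29 cells, 1.5 × 10⁵ per well, plated overnight, then exposed for 7 days to irinotecan at 1.18 μM, alone or with 7.9 μM test compound. Cells were trypsinized and stained for 1 h at 4 °C in PI buffer (sodium citrate, Triton X-100, PI). Sub-G1 fraction measured by flow cytometry (Nicoletti method). Drug-free control used as baseline. Triplicate.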

SMILES	viability at 7.9 µM (HT-29 [1]) [%]	Activity (MKN-45 [2]) [%]	viability at 52 µM (HT-29 [3]) [%]	viability at 20 µM (MKN-45 [4]) [%]	viability at 1 µM (MKN-45 [5]) [%]	viability at 10 µM (MKN-45 [6]) [%]	inhibition (INH) [7] [%]	Activity (MKN-45 [9]) [%]	viability at 5 µM (MKN-45 [10]) [%]	Activity (MKN-45 [11]) [%]	viability at 2.6 µM (HT-29 [13]) [%]	Activity (MKN-45 [15]) [%]	Activity (MKN-45 [16]) [%]	viability at 0.5 µM (MKN-45 [18]) [%]	viability at 26 µM (HT-29 [19]) [%]	viability at 50 µM (MKN-45 [20]) [%]	further results
COc1cc(C2=C(c3c[nH]c4ccncc34)C(=O)NC2=O)cc(OC)c1OC	61.5	21.5	47.4	89.4	100	98.6	40	15.7	99	25.7	90.8	8.8	31.6	99.1	56.5	82.5	Activity (HUVEC [8]): 31.3%; IC50 [12]: 590 nM; Activity (HUVEC [14]): 46.3%; IC50 [17]: ≥ 3000 nM; IC50 [21]: 40 nM
COc1cc(OC)cc(C2=C(c3c[nH]c4ncccc34)C(=O)NC2=O)c1	49.2	31.8	40.5	62.1	118	57	25	24.8	60.4	45.8	54.3	12.7	55.7	118	43	59.4	–
CCc1c2c(nc3ccc(OC(=O)N4CCC(N5CCCCC5)CC4)cc13)-c1cc3c(c(=O)n1C2)COC(=O)[C@]3(O)CC [IRINOTECAN]	–	–	–	–	–	–	–	–	–	–	–	–	–	–	–	–	Activity (HT-29 [22]): 18.3%
